Rows were chosen to be rich in hits. Some 1.2% of all compounds tested hit in one or more screens of this group.
thrombin 1536: blocks human thrombin protease activity; 220,000 compounds, 0.26% hits; AID 1046; inhibition, % at 5 µM; alpha-thrombin, Boc-VPR-AMC fluorogenic substrate cleavage; P00734;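 active means inhibition at or above 40%; inactive means inhibition below 40%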
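Test system: human alpha-thrombin; medium: pH 7.5 Tris-saline with Tween 20; times: reaction at room temperature; signal: AMC fluorescence at 355 nm excitation and 460 nm emission; also added: Boc-VPR-AMC substrate, 15 µM final; dosing: one concentration per compound, 5 µM, with 0.2% DMSO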
FXIa inh 1536: factor XIa (human) inhibition; AID 798; P03951; purified FXIa, Boc-Glu-Ala-Arg-AMC fluorogenic substrate; inhibition, % at 5 µM; 220,000 compounds, 0.14% hits;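 active means inhibition of at least 40%; inactive means inhibition below 40%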;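 further: fluorescence of freed AMC excited at 355 nm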
PERK inhibitor: human PERK inhibition, primary cell-based screen. inhibition, % at 5.6 µM. CHO PERK-DD fusion, SEAP luminescence translation reporter. 220,000 compounds, 0.17% hits. Q9NZJ5;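 active means inhibition above the mean inhibition of all tested compounds plus 3 SD, set separately per screening campaign, cut at about 2.9% in these data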;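 further: PERK kinase domain activated by AP20187 dimerizer at 100 nM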
Furin inh: blocks human furin protease activity; purified furin, fluorogenic substrate cleavage; inhibition, % at 20 µM or 30 µM; 220,000 compounds, 0.061% hits; AID 463115; in the data active means inhibition above about 25%
KLK5 inh: blocks human kallikrein 5 protease activity; Q9Y337; recombinant hK5, fluorogenic AMC substrate cleavage; inhibition, % at 5 µM; 210,000 compounds, 0.59% hits;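 active means inhibition of 40% or more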
FXIIa inh: factor XIIa (human) inhibition; P00748; purified FXIIa, Boc-QGR-AMC fluorogenic substrate, 2 h; inhibition, % at 5 µM; 220,000 compounds, 0.3% hits; AID 800; in the data active means inhibition above about 40%
Of the large screens only hits and unclear results are named; the others gave an inactive call.

O=C(CC1C(=O)N(c2ccccc2)C(=O)N1C1CCCCC1)Nc1ccccc1 (stereo not given)	none
CCNC(=O)/C(C#N)=C/c1c(N(Cc2ccccc2)Cc2ccccc2)nc2ccccn2c1=O	none
Cn1nccc1NC(=O)CSCC(=O)O	none
Cc1onc(-c2c(Cl)cccc2Cl)c1NC(=O)NC1CCSC1 (stereo not given)	none
O=C(O)CC(Cc1ccccc1)C(=O)NCC12CC3CC(CC(C3)C1)C2 (stereo not given)	PERK inhibitor 3.2 (no result: KLK5 inh)
CSc1nc(-c2ccc(Cl)cc2)nn1S(=O)(=O)c1ccccc1	none
CNC(=O)/C(C#N)=C/c1c(N(Cc2ccccc2)Cc2ccccc2)nc2c(C)cccn2c1=O	KLK5 inh 49.5
COc1ccc(-c2csc(N)n2)cc1F	none
COc1cc(CC(=O)OCC(=O)Nc2ccc3c(c2)OCO3)cc(OC)c1OC	none
Cc1cc(C)c2nc(C)cc(Nc3ccc(C(=O)N(C)C)cc3)c2c1	none
CCN(CC)S(=O)(=O)c1ccc(Cl)c(C(=O)Oc2cccc(-c3cnc4ccccc4n3)c2)c1	KLK5 inh 55.6
CCCN(CCC)C(=O)Cn1ccc(=N)c2ccccc21	KLK5 inh 45.7
COc1ccc(C(=O)Nc2ccccc2C(=O)O)cc1Cl	KLK5 inh 46.6
Cc1cccc(NC(=O)Nc2ccc3c(c2)N(C)C(=O)CS3)n1	KLK5 inh 58.5
COc1ccc(C(=O)Nc2ccccc2C(=O)O)cc1NC(=O)C(c1ccccc1)c1ccccc1	none
CC(=O)c1sc(NC(=O)COc2ccc(Cl)cc2C)nc1C	KLK5 inh 59.5, FXIIa inh 71.4
CC(C)=CCC/C(C)=C/CC/C(C)=N/O	FXIIa inh 40.2
CCC(=O)n1nc(-c2ccc(OC)cc2)nc1SC	none
COc1ccc(C2=CSC3=NCCN23)cc1F	FXIIa inh 101.1
Cc1ccc(NC(=O)CCCc2ccccc2)nc1	none
O=[N+]([O-])c1cccc(-c2noc(-c3ccco3)n2)c1	none
CC(C)(C)NC(=O)Cn1ccc(=N)c2ccccc21	none
COc1ccc(C)cc1S(=O)(=O)Nc1ccncc1	none
COC(=O)C1=C(C)N(C)C(=O)NC1c1ccccc1 (stereo not given)	none
COc1cc(NC(=O)c2ccccc2)c(OC)cc1Cl	Furin inh 27.0
CCCC(=O)n1nc(-c2ccc(Cl)cc2)nc1SC	thrombin 1536 52.2
Cc1ccc(NC(=S)NCCc2ccccc2)nc1	FXIa inh 1536 53.9
CCN1C(=O)C2(C(C(=O)c3cc4ccccc4o3)=C(O)C(=O)N2CCCN(C)C)c2ccccc21 (stereo not given)	none
COc1ccccc1CC(=O)NN1C(=O)c2ccccc2C1=O	KLK5 inh 44.3, FXIIa inh 105.8
O=[N+]([O-])c1ccccc1CNC1CCCc2ccccc21 (stereo not given)	none
CCCN1CCC(NCc2cn(C)nc2-c2ccc(Oc3ccccc3)cc2)CC1	KLK5 inh 45.0
COc1cccc(-c2csc(N3CCN(C(=S)Nc4ccccc4)CC3)n2)c1	KLK5 inh 112.1
COC1CCCN(Cc2cn(C)nc2-c2ccc(Oc3ccccc3)cc2)C1 (stereo not given)	none (no result: KLK5 inh)
CC(C)OCCCNS(=O)(=O)c1ccc2c(c1)oc(=O)n2C	KLK5 inh 41.5
CNS(=O)(=O)c1cc(C(=O)O)ccc1OC	FXIIa inh 40.9
COc1ccc(C(=O)O)cc1S(N)(=O)=O	none
CN1CCC(NC(=S)NC2CC2)CC1	none
CC1=C(C(=O)OCCOc2ccccc2)C(c2ccsc2)NC(=O)N1C (stereo not given)	FXIa inh 1536 54.0
CC(=O)c1ccc(Nc2cc(C)nc3c(C)cc(C)cc23)cc1	KLK5 inh 44.0
COc1ccc(S(=O)(=O)NCC2CCC(C(=O)NCC(OC)OC)CC2)cc1 (stereo not given)	PERK inhibitor 3.2 (no result: KLK5 inh)
CCC(=O)n1nc(-c2ccc(Cl)cc2)nc1SC	thrombin 1536 56.8
CN(C)S(=O)(=O)N1CCN(c2ccccc2)CC1	none
COc1ccc(S(=O)(=O)NCC2CCC(C(=O)NCCC(C)C)CC2)cc1 (stereo not given)	none
COc1ccc(C(C)C)cc1S(=O)(=O)Nc1ccncc1	thrombin 1536 45.8
CSCc1nc2scc(-c3ccccc3)c2c(=O)[nH]1	thrombin 1536 41.2
CN(C)S(=O)(=O)N1CCN(c2cccc(Cl)c2)CC1	KLK5 inh 83.3

Compound activity deposited in PubChem BioAssay by several laboratories.
